Reference: ChEMBL document CHEMBL1138555, “N-acylated and N,N'-diacylated imidazolidine-2-thione derivatives and N,N'-diacylated tetrahydropyrimidine-2(1H)-thione analogues: synthesis and antiproliferative activity” (Eur J Med Chem, 2009)

Columns and labels:
SN12C = experiment: Growth inhibition of human SN12C cells after 48 hrs by sulforhodamine B assay; assay type: functional
In short: (§1)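 NCI in vitro panel screen. Compounds tested at five 10-fold dilutions, 10^-4 to 10^-8 M. Cells in 96-well plates were exposed for the last 48 h of a 72 h incubation. Viability/growth was read by sulforhodamine B protein assay. GI50 is the concentration giving 50% growth inhibition. Values beyond the tested range are reported as greater or less than the maximum or minimum concentration.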

HCT-15 = experiment: Growth inhibition of human HCT15 cells after 48 hrs by sulforhodamine B assay; assay type: functional; conditions: HCT-15, 48 h
In short: (§2)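 NCI screen panel. Five 10-fold concentrations from 10^-4 to 10^-8 M. Exposure for the last 48 h of a 72 h incubation. Growth estimated by sulforhodamine B protein assay. GI50 is the concentration giving 50% growth inhibition. Where that level was not reached or was exceeded, the value is given as above or below the highest or lowest concentration tested.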

UACC-257 = experiment: Growth inhibition of human UACC257 cells after 48 hrs by sulforhodamine B assay; assay type: functional; conditions: UACC-257, 48 h; in short: as §1
OVCAR-3 = experiment: Growth inhibition of human OVCAR-3 cells after 48 hrs by sulforhodamine B assay; assay type: functional; conditions: OVCAR-3, 48 h; in short: as §2
K562 = experiment: Growth inhibition of human K562 cells after 48 hrs by sulforhodamine B assay; assay type: functional; conditions: K562, 48 h; in short: as §2
TK-10 = experiment: Growth inhibition of human TK10 cells after 48 hrs by sulforhodamine B assay; assay type: functional; conditions: TK-10, 48 h; in short: as §1
COLO 205 = experiment: Growth inhibition of human COLO205 cells after 48 hrs by sulforhodamine B assay; assay type: functional; conditions: COLO 205, 48 h; in short: as §2
SF-268 = experiment: Growth inhibition of human SF268 cells after 48 hrs by sulforhodamine B assay; assay type: functional; conditions: SF-268, 48 h; in short: as §2
CCRF-CEM = experiment: Growth inhibition of human CCRF-CEM cells after 48 hrs by sulforhodamine B assay; assay type: functional; in short: as §2
CAKI-1 = experiment: Growth inhibition of human Caki1 cells after 48 hrs by sulforhodamine B assay; assay type: functional; conditions: CAKI-1, 48 h; in short: as §2
Malme-3M = experiment: Growth inhibition of human MALME-3M cells after 48 hrs by sulforhodamine B assay; assay type: functional; in short: as §2
EKVX = experiment: Growth inhibition of human EKVX cells after 48 hrs by sulforhodamine B assay; assay type: functional; in short: as §2
MOLT-4 = experiment: Growth inhibition of human MOLT4 cells after 48 hrs by sulforhodamine B assay; assay type: functional; conditions: MOLT-4, 48 h; in short: as §2
A549 = experiment: Growth inhibition of human A549 cells after 48 hrs by sulforhodamine B assay; assay type: functional; conditions: A549, 48 h; in short: as §2
MDA-MB-231 = experiment: Growth inhibition of human MDA-MB-231 cells after 48 hrs by sulforhodamine B assay; assay type: functional; conditions: MDA-MB-231, 48 h; in short: as §2
OVCAR-5 = experiment: Growth inhibition of human OVCAR5 cells after 48 hrs by sulforhodamine B assay; assay type: functional; conditions: OVCAR-5, 48 h; in short: as §2
A498 = experiment: Growth inhibition of human A498 cells after 48 hrs by sulforhodamine B assay; assay type: functional; conditions: A498, 48 h; in short: as §2
HCT-116 = experiment: Growth inhibition of human HCT116 cells after 48 hrs by sulforhodamine B assay; assay type: functional; conditions: HCT-116, 48 h; in short: as §2
U-251 = experiment: Growth inhibition of human U251 cells after 48 hrs by sulforhodamine B assay; assay type: functional; conditions: U-251, 48 h; in short: as §1
KM12 = experiment: Growth inhibition of human KM12 cells after 48 hrs by sulforhodamine B assay; assay type: functional; conditions: KM12, 48 h; in short: as §2
NCI-H322M = experiment: Growth inhibition of human NCI-H322M cells after 48 hrs by sulforhodamine B assay; assay type: functional; in short: as §2
T47D = experiment: Growth inhibition of human T47D cells after 48 hrs by sulforhodamine B assay; assay type: functional; in short: as §1
MDA-MB-435 = experiment: Growth inhibition of human MDA-MB-435 cells after 48 hrs by sulforhodamine B assay; assay type: functional; conditions: MDA-MB-435, 48 h; in short: as §2
SNB-75 = experiment: Growth inhibition of human SNB75 cells after 48 hrs by sulforhodamine B assay; assay type: functional; conditions: SNB-75, 48 h; in short: as §1
RXF 393 = experiment: Growth inhibition of human RXF393 cells after 48 hrs by sulforhodamine B assay; assay type: functional; conditions: RXF 393, 48 h; in short: as §2
NCI-H460 = experiment: Growth inhibition of human NCI-H460 cells after 48 hrs by sulforhodamine B assay; assay type: functional; conditions: NCI-H460, 48 h; in short: as §2
UACC-62 = experiment: Growth inhibition of human UACC62 cells after 48 hrs by sulforhodamine B assay; assay type: functional; conditions: UACC-62, 48 h; in short: as §1
MDA-N = experiment: Growth inhibition of human MDA-N cells after 48 hrs by sulforhodamine B assay; assay type: functional
In short: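 NCI screen panel. Five 10-fold concentrations from 10^-4 to 10^-8 M. Exposure for the last 48 h of a 72 h incubation. Growth estimated by sulforhodamine B protein assay. Where that level was not reached or was exceeded, the value is given as above or below the highest or lowest concentration tested.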

M14 = experiment: Growth inhibition of human M14 cells after 48 hrs by sulforhodamine B assay; assay type: functional; conditions: M14, 48 h; in short: as §2
SF-295 = experiment: Growth inhibition of human SF295 cells after 48 hrs by sulforhodamine B assay; assay type: functional; conditions: SF-295, 48 h; in short: as §2
SK-OV-3 = experiment: Growth inhibition of human SKOV3 cells after 48 hrs by sulforhodamine B assay; assay type: functional; conditions: SK-OV-3, 48 h; in short: as §2
786-0 = experiment: Growth inhibition of human 786-0 cells after 48 hrs by sulforhodamine B assay; assay type: functional; conditions: 786-0, 48 h; in short: as §2
MT4 = experiment: Antiproliferative activity against human MT4 cells assessed as reduction of growth by MTT assay; assay type: functional, cell-based
In short: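 MT-4 lymphoblastoid T cells (ATCC) in RPMI 1640 with 10% FCS, penicillin/streptomycin, checked for mycoplasma. 1 × 10⁴ mock-infected cells per well with serial dilutions from a 100 mM DMSO stock. Incubated 4 days at 37 °C, viable cells counted by MTT. IC50 versus untreated controls by linear regression. Mean of three separate experiments.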

NCI/ADR-RES = experiment: Growth inhibition of human NCI/ADR-RES cells after 48 hrs by sulforhodamine B assay; assay type: functional; in short: as §2
LOX IMVI = experiment: Growth inhibition of human LOXIMVI cells after 48 hrs by sulforhodamine B assay; assay type: functional; in short: as §2
IGROV-1 = experiment: Growth inhibition of human IGROV1 cells after 48 hrs by sulforhodamine B assay; assay type: functional; conditions: IGROV-1, 48 h; in short: as §2
MCF7 = experiment: Growth inhibition of human MCF7 cells after 48 hrs by sulforhodamine B assay; assay type: functional; conditions: MCF7, 48 h; in short: as §2
HOP-92 = experiment: Growth inhibition of human HOP92 cells after 48 hrs by sulforhodamine B assay; assay type: functional; conditions: HOP-92, 48 h; in short: as §2
NCI-H226 = experiment: Growth inhibition of human NCI-H226 cells after 48 hrs by sulforhodamine B assay; assay type: functional; conditions: NCI-H226, 48 h; in short: as §2
HOP-62 = experiment: Growth inhibition of human HOP62 cells after 48 hrs by sulforhodamine B assay; assay type: functional; conditions: HOP-62, 48 h; in short: as §2
SW-620 = experiment: Growth inhibition of human SW620 cells after 48 hrs by sulforhodamine B assay; assay type: functional; conditions: SW-620, 48 h; in short: as §1
PC-3 = experiment: Growth inhibition of human PC3 cells after 48 hrs by sulforhodamine B assay; assay type: functional; conditions: PC-3, 48 h; in short: as §2

O=C(c1ccco1)N1CCN(C(=O)c2ccco2)C1=S
GI50 (SN12C): 3.5 µM
GI50 (HCT-15): 4.1 µM
GI50 (UACC-257): 4.6 µM
GI50 (OVCAR-3): 2.7 µM
GI50 (K562): 1 µM
GI50 (TK-10): 6.3 µM
GI50 (COLO 205): 9.4 µM
GI50 (SF-268): 2.7 µM
GI50 (CCRF-CEM): 1.2 µM
GI50 (CAKI-1): 5.1 µM
GI50 (Malme-3M): 3.7 µM
GI50 (EKVX): 13.4 µM
GI50 (MOLT-4): 0.3 µM
GI50 (A549): 9.8 µM
GI50 (MDA-MB-231): 12.2 µM
GI50 (OVCAR-5): 17.8 µM
GI50 (A498): 16.6 µM
GI50 (HCT-116): 7.3 µM
GI50 (U-251): 9 µM
GI50 (KM12): 4 µM
GI50 (NCI-H322M): 15.7 µM
GI50 (T47D): 4.9 µM
GI50 (MDA-MB-435): 4 µM
GI50 (SNB-75): 10.4 µM
GI50 (RXF 393): 3.6 µM
GI50 (NCI-H460): 3.3 µM
GI50 (UACC-62): 3.2 µM
GI50 (MDA-N): 5 µM
GI50 (M14): 7.7 µM
GI50 (SF-295): 16.9 µM
GI50 (SK-OV-3): 16 µM
GI50 (786-0): 3.3 µM
IC50 (MT4): 7.4 µM
GI50 (NCI/ADR-RES): 15.6 µM
GI50 (LOX IMVI): 3.4 µM
GI50 (IGROV-1): 6.7 µM
GI50 (MCF7): 3 µM
GI50 (HOP-92): 12.7 µM
GI50 (NCI-H226): 28.7 µM
GI50 (HOP-62): 8.7 µM
GI50 (SW-620): 5.5 µM
GI50 (PC-3): 3.9 µM

O=C(c1cc(Cl)cc(Cl)c1)N1CCN(C(=O)c2cc(Cl)cc(Cl)c2)C1=S
GI50 (SN12C): 9 µM
GI50 (HCT-15): 13.5 µM
GI50 (UACC-257): 15.5 µM
GI50 (OVCAR-3): 10.2 µM
GI50 (K562): 4.8 µM
GI50 (TK-10): 10.7 µM
GI50 (COLO 205): 18.3 µM
GI50 (SF-268): 14.1 µM
GI50 (CCRF-CEM): 3.3 µM
GI50 (CAKI-1): 9.7 µM
GI50 (Malme-3M): 9.8 µM
GI50 (EKVX): 17.6 µM
GI50 (MOLT-4): 3.4 µM
GI50 (A549): 18.4 µM
GI50 (MDA-MB-231): 16.2 µM
GI50 (OVCAR-5): 22.9 µM
GI50 (A498): 15.5 µM
GI50 (HCT-116): 16.9 µM
GI50 (U-251): 12.9 µM
GI50 (KM12): 10.1 µM
GI50 (NCI-H322M): 16.8 µM
GI50 (T47D): 6.5 µM
GI50 (MDA-MB-435): 9 µM
GI50 (SNB-75): 14.1 µM
GI50 (RXF 393): 12.7 µM
GI50 (NCI-H460): 20.8 µM
GI50 (UACC-62): 15.6 µM
GI50 (MDA-N): 13 µM
GI50 (M14): 11.9 µM
GI50 (SF-295): 19.5 µM
GI50 (SK-OV-3): 15.3 µM
GI50 (786-0): 2.9 µM
IC50 (MT4): 13 µM
GI50 (NCI/ADR-RES): 31.7 µM
GI50 (LOX IMVI): 3 µM
GI50 (IGROV-1): 15.3 µM
GI50 (MCF7): 3.1 µM
GI50 (HOP-92): 3.2 µM
GI50 (NCI-H226): 23.7 µM
GI50 (HOP-62): 14.3 µM
GI50 (SW-620): 11.1 µM
GI50 (PC-3): 16.9 µM

COc1cc(C(=O)N2CCN(C(=O)c3cc(OC)c(OC)c(OC)c3)C2=S)cc(OC)c1OC
GI50 (SN12C): 17.1 µM
GI50 (HCT-15): 20.2 µM
GI50 (UACC-257): 21.7 µM
GI50 (OVCAR-3): 15.2 µM
GI50 (K562): 24.9 µM
GI50 (TK-10): 17 µM
GI50 (COLO 205): 19.4 µM
GI50 (SF-268): 11.5 µM
GI50 (CCRF-CEM): 12.2 µM
GI50 (CAKI-1): 12.3 µM
GI50 (Malme-3M): 13.4 µM
GI50 (MOLT-4): 23.5 µM
GI50 (A549): 19.9 µM
GI50 (MDA-MB-231): 16.7 µM
GI50 (OVCAR-5): 23.2 µM
GI50 (A498): 17.7 µM
GI50 (HCT-116): 18.2 µM
GI50 (U-251): 16.3 µM
GI50 (KM12): 14.2 µM
GI50 (NCI-H322M): 17.4 µM
GI50 (T47D): 13.1 µM
GI50 (MDA-MB-435): 13.1 µM
GI50 (SNB-75): 7.1 µM
GI50 (RXF 393): 14.3 µM
GI50 (NCI-H460): 27.2 µM
GI50 (UACC-62): 14.9 µM
GI50 (MDA-N): 15 µM
GI50 (M14): 16.8 µM
GI50 (SF-295): 19 µM
GI50 (SK-OV-3): 20.2 µM
GI50 (786-0): 11.4 µM
IC50 (MT4): 7 µM
GI50 (NCI/ADR-RES): 26.8 µM
GI50 (LOX IMVI): 15.4 µM
GI50 (IGROV-1): 24.7 µM
GI50 (MCF7): 5.2 µM
GI50 (HOP-92): 16.1 µM
GI50 (NCI-H226): 19.5 µM
GI50 (HOP-62): 15.2 µM
GI50 (SW-620): 20.3 µM
GI50 (PC-3): 15 µM
